*1 amine or outer side, *2 acyl side, *3 side chain or, on linkers, in order; H or OH if unused. Where a SMILES comes first, the peptide text is derived from it. Bridges are numbered along the chain shown (N, C = ends). [ ]: non-standard residue; d: D form. X1 = CSCC[C@@H](C(=O)[*:2])N(C[C@@H](CS[*:3])NC(C)=O)[*:1]

For the first assay, the target named is Low-density lipoprotein receptor (Homo sapiens) (UniProt P01130). Nature of the assay: Displacement of S-tagged Ac-[cMPRLRGC]c-NH2 from human DsRed2-fused LDLR expressed in CHO cells at 10 uM after 1 hr by FRET assay. It is filed as cell-based. In a few lines: (§1)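 CHO cells stably expressing hLDLR-DsRed2 (Ham-F12, 5% FBS, Geneticin) at 800 000 cells/well were incubated in triplicate with S-tagged reference peptide (10 μM) plus test peptide (10 μM) in Ham-F12/1% BSA, 1 h, 37 °C. Scrambled and untagged peptide controls were included; values are means of at least three points.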
Chain of Low-density lipoprotein receptor (Homo sapiens) (P01130 whole entry, the tested form may be a part): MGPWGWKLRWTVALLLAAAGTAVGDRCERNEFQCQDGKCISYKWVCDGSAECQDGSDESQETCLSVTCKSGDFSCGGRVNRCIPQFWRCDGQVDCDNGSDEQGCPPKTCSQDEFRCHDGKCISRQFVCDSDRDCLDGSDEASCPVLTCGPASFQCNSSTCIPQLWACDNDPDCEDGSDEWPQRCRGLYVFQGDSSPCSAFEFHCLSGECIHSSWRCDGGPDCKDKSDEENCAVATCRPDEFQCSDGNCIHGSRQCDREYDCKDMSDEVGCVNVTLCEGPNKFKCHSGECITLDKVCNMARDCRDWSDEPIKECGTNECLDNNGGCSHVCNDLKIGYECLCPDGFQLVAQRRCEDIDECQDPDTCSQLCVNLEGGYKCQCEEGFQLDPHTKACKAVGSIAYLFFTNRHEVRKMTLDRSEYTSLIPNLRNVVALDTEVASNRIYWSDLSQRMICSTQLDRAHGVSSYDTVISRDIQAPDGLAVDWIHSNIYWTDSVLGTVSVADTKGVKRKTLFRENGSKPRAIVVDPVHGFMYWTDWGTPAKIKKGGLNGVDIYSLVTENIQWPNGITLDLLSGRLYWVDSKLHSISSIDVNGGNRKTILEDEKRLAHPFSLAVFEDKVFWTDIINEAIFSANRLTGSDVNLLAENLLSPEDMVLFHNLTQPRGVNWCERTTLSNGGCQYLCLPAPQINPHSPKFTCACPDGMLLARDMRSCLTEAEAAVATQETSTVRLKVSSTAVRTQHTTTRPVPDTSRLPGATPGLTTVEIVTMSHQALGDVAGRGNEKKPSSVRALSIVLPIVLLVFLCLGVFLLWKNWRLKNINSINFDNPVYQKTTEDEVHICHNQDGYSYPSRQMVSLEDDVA
For the compound `CSCC[C@H]1CN2CCC[C@H]2C(=O)N[C@@H](CCCNC(=N)N)C(=O)N[C@@H](CC(C)C)C(=O)N[C@@H](CCCNC(=N)N)C(=O)NCC(=O)N[C@H](C(N)=O)CSSC[C@@H](NC(C)=O)C(=O)N1`, the inhibition (as a rule, the drop in the measured response relative to a control, in per cent) turned out to be 33%.

`CSCC[C@@H]1NC(=O)[C@H](NC(C)=O)CSSC[C@@H](C(N)=O)NC(=O)CNC(=O)[C@H](CCCNC(=N)N)NC[C@H](CC(C)C)NC(=O)[C@H](CCCNC(=N)N)NC(=O)[C@@H]2CCCN2C1=O` showed an inhibition of 40%.

As to `CSCC[C@@H]1NC(=O)[C@H](NC(C)=O)CSSC[C@@H](C(N)=O)NC(=O)CNC(=O)[C@H](CCCN)NC(=O)[C@H](CC(C)C)NC(=O)[C@H](CCCNC(=N)N)NC(=O)[C@@H]2CCCN2C1=O`, the inhibition turned out to be 0%.

Turning to `CSCC[C@@H]1NC(=O)[C@H](NC(C)=O)CNC(=N)NC[C@@H](C(N)=O)NC(=O)CNC(=O)[C@H](CCCNC(=N)N)NC(=O)[C@H](CC(C)C)NC(=O)[C@H](CCCNC(=N)N)NC(=O)[C@@H]2CCCN2C1=O`, the inhibition amounted to 0%.

In turn, `CSCC[C@@H]1NC(=O)[C@H](NC(C)=O)CSSC[C@@H](C(N)=O)NC(=O)CNC(=O)[C@H](CCCN)NC(=O)[C@H](CC(C)C)NC(=O)[C@H](CCCN)NC(=O)[C@@H]2CCCN2C1=O` had an inhibition of 31%.

`CSCCC1NC(=O)[C@H](NC(C)=O)CNC(=O)C[C@@H](C(N)=O)NC(=O)CNC(=O)[C@H](CCCNC(=N)N)NC(=O)[C@H](CC(C)C)NC(=O)[C@H](CCCNC(=N)N)NC(=O)[C@@H]2CCCN2C1=O` (single isomer, unassigned) had an inhibition of 12%.

In turn, `CSCC[C@@H]1NC(=O)C(NC(C)=O)CSCC(C(N)=O)NC(=O)CNC(=O)[C@H](CCCNC(=N)N)NC(=O)[C@H](CC(C)C)NC(=O)[C@H](CCCNC(=N)N)NC(=O)[C@@H]2CCCN2C1=O` (mixture of isomers) gave an inhibition of 41%.

The compound `CSCC[C@@H]1NC(=O)[C@H](NC(C)=O)CSSC[C@@H](C(N)=O)NC(=O)CNC(=O)[C@H](CCCNC(=N)N)NC(=O)[C@H](CC(C)C)NC(=O)[C@H](CCCNC(=N)N)NC(=O)c2ccccc2NC1=O` registered an inhibition of 0%.

On to `CSCC[C@@H]1NC(=O)[C@H](NC(C)=O)CSSC[C@@H](C(N)=O)NC(=O)CNC(=O)[C@H](CCCNC(=N)N)NC(=O)[C@H](CC(C)C)NC(=O)[C@H](CCCNC(=N)N)NC(=O)CN(C)C1=O`, for which the inhibition was 22%.

As to `CSCC[C@H](NC(=O)[C@H]1CSSC[C@H](N)C(=O)NCC(=O)N[C@@H](CCCNC(=N)N)C(=O)N[C@@H](CC(C)C)C(=O)N[C@@H](CCCNC(=N)N)C(=O)N2CCC[C@H]2C(=O)N1)C(=O)NC(C)=O`, the inhibition was 28%.

`CSCC[C@@H]1NC(=O)[C@H](NC(C)=O)CSSC[C@@H](C(N)=O)NC(=O)CNC(=O)[C@H](CCCNC(=N)N)NC(=O)[C@H](CC(C)C)NC(=O)[C@H](CCCNC(=N)N)NC[C@@H]2CCCN2C1=O`: the inhibition was found to be 0%.

On to `CC(=O)N[C@@H]1CSSC[C@@H](C(N)=O)NC(=O)CNC(=O)[C@H](CCCNC(=N)N)NC(=O)[C@H](CC(C)C)NC(=O)[C@H](CCCNC(=N)N)NC(=O)[C@@H]2CCCN2C(=O)[C@H](Cc2cccs2)NC1=O`, for which the inhibition worked out at 0%.

Consider `CSCC[C@@H]1NC(=O)[C@H](NC(C)=O)Cc2cn(nn2)CC[C@@H](C(N)=O)NC(=O)CNC(=O)[C@H](CCCNC(=N)N)NC(=O)[C@H](CC(C)C)NC(=O)[C@H](CCCNC(=N)N)NC(=O)[C@@H]2CCCN2C1=O`, for which the inhibition is 13%.

The compound `COCC[C@@H]1NC(=O)[C@H](NC(C)=O)CSSC[C@@H](C(N)=O)NC(=O)CNC(=O)[C@H](CCCNC(=N)N)NC(=O)[C@H](CC(C)C)NC(=O)[C@H](CCCNC(=N)N)NC(=O)[C@@H]2CCCN2C1=O` gave an inhibition of 0%.

Compound `CSCC[C@@H]1NC(=O)[C@H](NC(C)=O)C/C=C\C[C@@H](C(N)=O)NC(=O)CNC(=O)[C@H](CCCNC(=N)N)NC(=O)[C@H](CC(C)C)NC(=O)[C@H](CCCNC(=N)N)NC(=O)[C@@H]2CCCN2C1=O` had an inhibition of 22%.

`CSCC[C@@H]1NC[C@H](NC(C)=O)CSSC[C@@H](C(N)=O)NC(=O)CNC(=O)[C@H](CCCNC(=N)N)NC(=O)[C@H](CC(C)C)NC(=O)[C@H](CCCNC(=N)N)NC(=O)[C@@H]2CCCN2C1=O` (H-[X1]PRLRGC-NH2; disulfide 1-7) displayed an inhibition of 37%.

`CSCC[C@@H]1NC(=O)[C@H](NC(C)=O)CSSC[C@@H](C(N)=O)NC(=O)CNC(=O)[C@H](CCCNC(=N)N)NC(=O)[C@H](CC(C)C)NC(=O)[C@H](CCCNC(=N)N)NC(=O)[C@@H]2c3ccccc3CCN2C1=O` had an inhibition of 21%.

Compound `CSCC[C@@H]1NC(=O)[C@H](NC(C)=O)CSSC[C@@H](C(N)=O)NC(=O)CNC(=O)[C@H](CCCNC(=N)N)NC(=O)[C@H](CC(C)C)NC(=O)[C@H](CCCN)NC(=O)[C@@H]2CCCN2C1=O` registered an inhibition of 28%.

`CSCC[C@@H]1NC(=O)[C@H](NC(C)=O)CSSC[C@@H](C(N)=O)NC(=O)[C@@H](C)NC(=O)[C@H](CCCNC(=N)N)NC(=O)[C@H](CC(C)C)NC(=O)[C@H](CCCNC(=N)N)NC(=O)[C@@H]2CCCN2C1=O` gave an inhibition of 54%.

For `CSCC[C@H](NC(=O)[C@@H]1CCCN1C(=O)[C@@H](CCCNC(=N)N)[C@H]1CSSC[C@H](N)C(=O)NCC(=O)N[C@@H](CCCNC(=N)N)C(=O)N[C@@H](CC(C)C)C(=O)N1)C(=O)NC(C)=O`, the inhibition stood at 34%.

With `CSCC[C@@H]1NC(=O)[C@H](NC(C)=O)CSSC[C@@H](C(N)=O)NC(=O)CNC(=O)[C@H](CCCNC(=N)N)NC(=O)[C@H](CC(C)C)NC[C@H](CCCNC(=N)N)NC(=O)[C@@H]2CCCN2C1=O`, the inhibition was found to be 58%.

`CSCC[C@H](NC(=O)[C@@H]1CCCN1C(=O)[C@H]1CSSC[C@H](N)C(=O)NCC(=O)N[C@@H](CCCNC(=N)N)C(=O)N[C@@H](CC(C)C)C(=O)N[C@@H](CCCNC(=N)N)C(=O)N1)C(=O)NC(C)=O` came in with an inhibition of 34%.

In the case of `CC(=O)N[C@@H]1CSSC[C@@H](C(N)=O)NC(=O)CNC(=O)[C@H](CCCNC(=N)N)NC(=O)[C@H](CC(C)C)NC(=O)[C@H](CCCNC(=N)N)NC(=O)[C@@H]2CCCN2C(=O)[C@@H]2CSCN2C1=O`, the inhibition turned out to be 0%.

The next assay shares this target. Description: Displacement of S-tagged Ac-DSGL[CMPRLRGC]cDPR-NH2 from human DsRed2-fused LDLR expressed in CHO cells at 10 uM after 1 hr by FRET assay. The format is cell-based. Put shortly:
as §1
As to Ac-DSGLAMPRLRGCDPR-NH2, the inhibition amounted to 0%.

`CSCC[C@@H]1NC(=O)[C@@H](NC(C)=O)CSC[C@@H](C(N)=O)NC(=O)[C@H](CCCNC(=N)N)NC(=O)[C@@H]2CCCN2C1=O` had an inhibition of 0%.

`CSCC[C@@H]1NC(=O)[C@@H](NC(=O)[C@H](CC(C)C)NC(=O)CNC(=O)[C@H](CO)NC(=O)[C@H](CC(=O)O)NC(C)=O)CSSC[C@@H](C(=O)N[C@@H](CC(=O)O)C(=O)N2CCC[C@H]2C(=O)N[C@@H](CCCNC(=N)N)C(N)=O)NC(=O)CNC(=O)[C@H](CCCNC(=N)N)NC(=O)[C@H](CC(C)C)NC(=O)[C@H](C)NC(=O)[C@@H]2CCCN2C1=O` (Ac-DSGLCMPALRGCDPR-NH2; disulfide 5-12) had an inhibition of 0%.

On to `CSCC[C@@H]1NC(=O)[C@@H](NC(=O)[C@H](C)NC(=O)CNC(=O)[C@H](CO)NC(=O)[C@H](CC(=O)O)NC(C)=O)CSSC[C@@H](C(=O)N[C@@H](CC(=O)O)C(=O)N2CCC[C@H]2C(=O)N[C@@H](CCCNC(=N)N)C(N)=O)NC(=O)CNC(=O)[C@H](CCCNC(=N)N)NC(=O)[C@H](CC(C)C)NC(=O)[C@H](CCCNC(=N)N)NC(=O)[C@@H]2CCCN2C1=O` (Ac-DSGACMPRLRGCDPR-NH2; disulfide 5-12), for which the inhibition amounted to 64%.

`CSCC[C@@H]1NC(=O)[C@@H](NC(=O)[C@H](CC(C)C)NC(=O)CNC(=O)[C@H](CO)NC(=O)[C@H](CC(=O)O)NC(C)=O)CSSC[C@@H](C(=O)N[C@@H](CC(=O)O)C(=O)N2CCC[C@H]2C(=O)N[C@@H](CCCNC(=N)N)C(N)=O)NC(=O)[C@H](C)NC(=O)[C@H](CCCNC(=N)N)NC(=O)[C@H](CC(C)C)NC(=O)[C@H](CCCNC(=N)N)NC(=O)[C@@H]2CCCN2C1=O` (Ac-DSGLCMPRLRACDPR-NH2; disulfide 5-12) showed an inhibition of 20%.

`CC(=O)N[C@@H](CC(=O)O)C(=O)N[C@@H](CO)C(=O)NCC(=O)N[C@@H](CC(C)C)C(=O)N[C@H]1CSSC[C@@H](C(=O)N[C@@H](CC(=O)O)C(=O)N2CCC[C@H]2C(=O)N[C@@H](CCCNC(=N)N)C(N)=O)NC(=O)CNC(=O)[C@H](CCCNC(=N)N)NC(=O)[C@H](CC(C)C)NC(=O)[C@H](CCCNC(=N)N)NC(=O)[C@@H]2CCCN2C(=O)[C@H](C)NC1=O` (Ac-DSGLCAPRLRGCDPR-NH2; disulfide 5-12) returned an inhibition of 0%.

As to Ac-DSGLCMPRLRGADPR-NH2, the inhibition was found to be 0%.

In the case of `CSCC[C@@H]1NC(=O)[C@@H](NC(=O)[C@H](CC(C)C)NC(=O)CNC(=O)[C@H](CO)NC(=O)[C@H](CC(=O)O)NC(C)=O)CSSC[C@@H](C(=O)N[C@@H](CC(=O)O)C(=O)N2CCC[C@H]2C(=O)N[C@@H](CCCNC(=N)N)C(N)=O)NC(=O)CNC(=O)[C@H](C)NC(=O)[C@H](CC(C)C)NC(=O)[C@H](CCCNC(=N)N)NC(=O)[C@@H]2CCCN2C1=O` (Ac-DSGLCMPRLAGCDPR-NH2; disulfide 5-12), the inhibition was found to be 2%.

The compound `CSCC[C@@H]1NC(=O)[C@@H](NC(=O)[C@H](CC(C)C)NC(=O)CNC(=O)[C@H](CO)NC(=O)[C@H](C)NC(C)=O)CSSC[C@@H](C(=O)N[C@@H](CC(=O)O)C(=O)N2CCC[C@H]2C(=O)N[C@@H](CCCNC(=N)N)C(N)=O)NC(=O)CNC(=O)[C@H](CCCNC(=N)N)NC(=O)[C@H](CC(C)C)NC(=O)[C@H](CCCNC(=N)N)NC(=O)[C@@H]2CCCN2C1=O` (Ac-ASGLCMPRLRGCDPR-NH2; disulfide 5-12) registered an inhibition of 55%.

As for `CSCC[C@@H]1NC(=O)[C@@H](NC(C)=O)CSSC[C@@H](C(N)=O)NC(=O)CNC(=O)[C@H](CCCNC(=N)N)NC(=O)[C@@H]2CCCN2C1=O` (Ac-CMPRGC-NH2; disulfide 1-6), the inhibition was determined as 39%.

Source of the values: ChEMBL document CHEMBL2086366, “Chemical optimization of new ligands of the low-density lipoprotein receptor as potential vectors for central nervous system targeting” (J Med Chem, 2012).
